Laboratory results as given in publication PMC4156448 (Memórias do Instituto Oswaldo Cruz, 2014).

Key:
[1] = tested on: Plasmodium berghei (NK65); test: Antimalarial suppressive test against Plasmodium berghei in mice; assay type: in vivo; conditions: P. berghei; for Inhibition of parasitaemia at days after parasite inoculation (%) Fifth: day 5; for Inhibition of parasitaemia at days after parasite inoculation (%) Ninth: day 9
Outline: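 Oral 4-day-type suppressive test, run once. P. berghei NK65 (chloroquine-sensitive) blood stages kept at -70 °C and passaged weekly in outbred Swiss mice. Adult female mice (20 ± 2 g) received 1 × 10^5 infected erythrocytes and were randomised into groups of three 24 h later. […] Parasitaemia was read on Giemsa-stained tail-blood smears on days 5 and 9, as inhibition versus untreated mice (100%).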

[2] = tested on: human hepatocellular liver carcinoma cell line (HepG2); test: Cytotoxicity MTT assay, HepG2 cells; assay type: cell-based; conditions: 24 h, unit only from tested concentrations
[3] = tested on: normal monkey kidney cells (BGM); test: Cytotoxicity MTT assay, BGM cells; assay type: cell-based; conditions: for BGM MLD50: BGM cells, 24 h, MTT, unit only from tested concentrations
[4] = tested on: Plasmodium falciparum W2 clone (chloroquine-resistant); test: In vitro activity against P. falciparum blood-stage parasites, anti-HRPII test; assay type: cell-based; conditions: classified by IC50
[5] = chloroquine 20 mg/kg, listed as chloroquine
[6] = oral 100 mg/kg for three consecutive days

Structure (SMILES) | HepG2 MLD50 [2] | BGM MLD50 [3] | in vitro activity class against P. falciparum [4] | further results
CCN(CC)CCCC(C)Nc1ccnc2cc(Cl)ccc12 (stereo not shown) [Chloroquine] | – | – | – | Activity ([1]; chloroquine 20 mg/kg): Cure; Inhibition of parasitaemia at days after parasite inoculation (%) Fifth ([1]; chloroquine 20 mg/kg): 100%; Inhibition of parasitaemia at days after parasite inoculation (%) Ninth ([1]; chloroquine 20 mg/kg): 100%; Activity [1, 5]: clearing parasitaemia; survival of mice [1, 5]: maintaining survival of the mice
CC(C)=CCC1=C(O)C(=O)c2ccccc2C1=O [Compound 10, Lapachol] | 1,491.7 ± 321.4 µM | 1,785.1 ± 888.3 µM | – | –
CC(C)=CC1=C(O)C(=O)c2ccccc2C1=O [Compound 11, Nor-lapachol] | 1,698.6 ± 94.8 µM | 1,608.8 ± 221.8 µM | partially active (those with IC50 values between 5-30 µM were considered partially active) | in vivo activity class ([1]; oral 100 mg/kg): inactive; Inhibition of parasitaemia at days after parasite inoculation (%) Fifth [1, 6]: 21%; Inhibition of parasitaemia at days after parasite inoculation (%) Ninth [1, 6]: 21%
CC(C)/C=C/C1=C(O)C(=O)c2ccccc2C1=O [Compound 12, Iso-lapachol] | ≥ 4,127.6 µM | 1,388.9 ± 592.5 µM | partially active (those with IC50 values between 5-30 µM were considered partially active) | difference in cytotoxicity between HepG2 and BGM cells ([3]; HepG2 versus BGM): near two-fold increase
CC1=C(O)C(=O)c2ccccc2C1=O [Compound 13, 2-hydroxy-3-methyl-1,4-naphthoquinone] | 5,308.2 ± 8.3 µM | ≥ 5,314.1 µM | – | –
